Data reported in ChEMBL document CHEMBL5532704, “Exploiting thiol-functionalized benzosiloxaboroles for achieving diverse substitution patterns - synthesis, characterization and biological evaluation of promising antibacterial agents” (RSC Med Chem, 2024).

How the values were obtained:
[1] = test system: Bacillus subtilis; assay: Antibacterial activity against Bacillus subtilis ATCC 6633 assessed as diameter of inhibition zone by CLSI based disc-diffusion method; type: functional
In short: (§1)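 Strains were stored at −80 °C, then subcultured twice on tryptic soy agar for 24–48 h at 30 °C before the disc-diffusion test. The result was recorded as the inhibition-zone diameter.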

[2] = test system: Staphylococcus aureus; assay: Antibacterial activity against methicillin-resistant Staphylococcus aureus ATCC 43300 assessed as diameter of inhibition zone by CLSI based disc-diffusion method; type: functional
In short: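 Disc-diffusion on standard strain subcultured twice on tryptic soy agar (24–48 h, 30 °C) after storage at −80 °C; inhibition zone diameter read; linezolid disc (0.03 mg) as reference.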

[3] = test system: Escherichia coli; assay: Antibacterial activity against Escherichia coli ATCC 25922 assessed as inhibition of cell growth by broth-microdilution method; type: functional
In short: (§2)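 Strains were held at −80 °C and subcultured twice on tryptic soy agar for 24–48 h at 30 °C. MIC was read by CLSI broth microdilution in Mueller–Hinton II broth, with and without the efflux-pump inhibitor PAβN (20 µg mL⁻¹). Both sets contained 1 mM MgSO₄. A ≥4-fold MIC drop with PAβN was taken as significant.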

[4] = test system: Klebsiella pneumoniae; assay: Antibacterial activity against Klebsiella pneumoniae ATCC 13883 assessed as inhibition of cell growth by broth-microdilution method; type: functional; in short: as §2
[5] = test system: Proteus mirabilis; assay: Antibacterial activity against Proteus mirabilis ATCC 12453 assessed as inhibition of cell growth by broth-microdilution method; type: functional; in short: as §2
[6] = test system: Enterobacter cloacae; assay: Antibacterial activity against Enterobacter cloacae DSM 6234 assessed as inhibition of cell growth by broth-microdilution method; type: functional; in short: as §2
[7] = test system: Serratia marcescens; assay: Antibacterial activity against Serratia marcescens ATCC 13880 assessed as inhibition of cell growth by broth-microdilution method; type: functional; in short: as §2
[8] = test system: Acinetobacter baumannii; assay: Antibacterial activity against Acinetobacter baumannii ATCC 19606 assessed as inhibition of cell growth by broth-microdilution method; type: functional; in short: as §2
[9] = test system: Pseudomonas aeruginosa; assay: Antibacterial activity against Pseudomonas aeruginosa ATCC […] assessed as inhibition of cell growth by broth-microdilution method; type: functional; in short: as §2
[10] = test system: Stenotrophomonas maltophilia; assay: Antibacterial activity against Stenotrophomonas maltophilia ATCC 12714 assessed as inhibition of cell growth by broth-microdilution method; type: functional; in short: as §2
[11] = test system: Stenotrophomonas maltophilia; assay: Antibacterial activity against Stenotrophomonas maltophilia ATCC 13637 assessed as inhibition of cell growth by broth-microdilution method; type: functional; in short: as §2
[12] = test system: Burkholderia cepacia; assay: Antibacterial activity against Burkholderia cepacia ATCC 25416 assessed as inhibition of cell growth by broth-microdilution method; type: functional
[13] = test system: Enterococcus faecium; assay: Antibacterial activity against Enterococcus faecium ATCC 6057 assessed as diameter of inhibition zone by CLSI based disc-diffusion method; type: functional; in short: as §1
[14] = test system: Enterococcus faecium; assay: Antibacterial activity against Enterococcus faecium ATCC 6057 assessed as inhibition of microbial growth by broth-microdilution method; type: functional
In short: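 Stocks were kept at −80 °C and subcultured twice on tryptic soy agar (24–48 h, 30 °C). MIC came from CLSI broth microdilution in Mueller–Hinton II broth, using agents dissolved in DMSO. The top tested concentration was lowered to 200, 100 or 50 µg mL⁻¹ for agents that precipitated in the medium above those levels.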

[15] = test system: Enterococcus faecalis; assay: Antibacterial activity against Enterococcus faecalis ATCC 29212 assessed as diameter of inhibition zone by CLSI based disc-diffusion method; type: functional; in short: as §1
[16] = test system: Staphylococcus aureus; assay: Bactericidal activity against methicillin-resistant Staphylococcus aureus NMI 1712 K assessed as inhibition of microbial growth by CLSI based microdilution method; type: functional
[17] = Selectivity ratio of IC50 for cytotoxicity against human MRC5 cells assessed as inhibition of cell growth to MIC for antibacterial activity against methicillin-resistant Staphylococcus aureus ATCC 43300 assessed as inhibition of microbial growth; type: toxicity, cell-based
[18] = Selectivity ratio of IC50 for cytotoxicity against human MRC5 cells assessed as inhibition of cell growth to MIC for antibacterial activity against methicillin-resistant Staphylococcus aureus NMI 664 K assessed as inhibition of microbial growth by broth-microdilution method; type: toxicity, cell-based
[19] = Selectivity ratio of IC50 for cytotoxicity against human MRC5 cells assessed as inhibition of cell growth to MIC for antibacterial activity against methicillin-resistant Staphylococcus aureus NMI 1576 K assessed as inhibition of microbial growth by broth-microdilution method; type: toxicity, cell-based
[20] = Selectivity ratio of IC50 for cytotoxicity against human MRC5 cells assessed as inhibition of cell growth to MIC for antibacterial activity against methicillin-resistant Staphylococcus aureus NMI 1712 K assessed as inhibition of microbial growth by broth-microdilution method; type: toxicity, cell-based
[21] = Selectivity ratio of IC50 for cytotoxicity against human MRC5 cells assessed as inhibition of cell growth to MIC for antibacterial activity against methicillin-resistant Staphylococcus aureus NMI 1991 K assessed as inhibition of microbial growth by broth-microdilution method; type: toxicity, cell-based
[22] = Selectivity ratio of IC50 for cytotoxicity against human MRC5 cells assessed as inhibition of cell growth to MIC for antibacterial activity against methicillin-resistant Staphylococcus aureus NMI 2541 K assessed as inhibition of microbial growth by broth-microdilution method; type: toxicity, cell-based
[23] = test system: Staphylococcus epidermidis; assay: Antibacterial activity against Staphylococcus epidermidis ATCC 12228 assessed as diameter of inhibition zone by CLSI based disc-diffusion method; type: functional; in short: as §1
[24] = test system: Staphylococcus aureus; assay: Bactericidal activity against methicillin-resistant Staphylococcus aureus NMI 2541 K assessed as inhibition of microbial growth by CLSI based microdilution method; type: functional

Compound	diameter of the inhibition zone (DIZ) [1] [mm]	diameter of the inhibition zone (DIZ) [2] [mm]	MIC [3] [mg/L]	MIC [4] [mg/L]	MIC [5] [mg/L]	MIC [6] [mg/L]	MIC [7] [mg/L]	MIC [8] [mg/L]	MIC [9] [mg/L]	MIC [10] [mg/L]	MIC [11] [mg/L]	MIC [12] [mg/L]	diameter of the inhibition zone (DIZ) [13] [mm]	diameter of the inhibition zone (DIZ) [15] [mm]	selectivity ratio [17]	selectivity ratio [18]	selectivity ratio [19]	selectivity ratio [20]	selectivity ratio [21]	selectivity ratio [22]	further results
C[Si]1(C)OB(O)c2ccc(SC3CC(=O)NC3=O)c(F)c21 (stereo not given)	24	22	> 25	> 25	> 25	> 25	> 25	> 25	> 25	> 25	> 25	> 25	–	–	–	–	–	–	–	–	–
CC(=O)CCSc1c(F)cc2c(c1F)[Si](C)(C)OB2O	–	19	–	–	–	–	–	–	–	–	–	–	21	19	–	–	–	–	–	–	MIC [14]: 12.5 mg/L
C[Si]1(C)OB(O)c2cc(F)c(SCCC#N)c(F)c21	23	19	–	–	–	–	–	–	–	–	–	–	–	–	11.2	11.2	11.2	11.2	11.2	11.2	MBC [16]: 12.5 mg/L
C[Si]1(C)OB(O)c2cc(F)c(SC3CC(=O)NC3=O)c(F)c21 (stereo not given)	27	23	> 25	> 25	> 25	> 25	> 25	> 25	> 25	> 25	> 25	> 25	–	–	13.4	13.4	26.8	13.4	13.4	13.4	–
CCOP(=O)(OCC)Sc1c(F)cc2c(c1F)[Si](C)(C)OB2O	24	27	–	–	–	–	–	–	–	–	–	–	11	11	> 32	> 32	> 32	> 32	> 32	> 32	diameter of the inhibition zone (DIZ) [23]: 20 mm; MBC [24]: > 12.5 mg/L
